# mABHD4 FP: inhibitors of mouse ABHD4; Q8VD66; AID 720543; hit rate 0.54% among 370,000; purified mABHD4, FP-Rh probe fluorescence polarization; inhibition, % at 8.92 µM;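 active = inhibition exceeding the mean over every tested compound plus 3 SD, cut at about 30% in these data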;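 also: 0% = plate median of compound wells and 100% = S159A mutant with DMSO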
#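 Assay system: Wild-type mouse ABHD4 protein | Medium: HEPES pH 7.0 buffer, 150 mM NaCl, 0.01% Pluronic F-127 | Incubation: Enzyme–compound pre-incubation 45 min, then probe 60 min, both 25 °C | Technique: Fluorescence polarization with parallel and perpendicular emission, 525/598 nm | Evaluation: % inhibition of FP-Rh probe binding versus controls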
# TCR-CD3 inh: blocks the human TCR-CD3 interaction. hit rate 0.37% among 360,000. TAMRA-labeled TCR probe fluorescence, biochemical. inhibition, % at 9.4 µM; in the data active = inhibition above about 19%;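 also: recombinant mutant TCR 2C K166C tagged with TAMRA read by polarization; 0% = receptor in buffer alone and 100% = receptor with positive control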
# SIAE primary: human SIAE inhibition, primary screen | Q9HAT2 | hit rate 0.69% among 370,000 | inhibition, % at 9.66 µM | SIAE FP-Rh probe binding, fluorescence polarization;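 active = inhibition above a cutoff: mean of compounds within the control limits plus 3 SD of those, cut at about 17% in these data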;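 also: 0% = plate median of compound wells and 100% = probe without SIAE protein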
# HTRA1 inhibitor: blocks human HTRA1 serine peptidase; recombinant HTRA1, FP-rhodamine activity-based probe, fluorescence polarization; inhibition, % at 5.96 µM; hit rate 0.5% among 340,000; AID 504803; in the data active = inhibition above about 36%;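 also: 0% = enzyme with DMSO and 100% = wells lacking enzyme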
# PRMT1 FP inh: PRMT1 (human) inhibition, primary screen | Q99873 | AID 652257 | recombinant PRMT1, activity-based probe fluorescence polarization | hit rate 1.3% among 370,000 | inhibition, % at 2.79 µM;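 active = inhibition above about 21% made by adding two undisclosed values, limit read from the data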
# Target sequence (Q99873 whole entry, looked up): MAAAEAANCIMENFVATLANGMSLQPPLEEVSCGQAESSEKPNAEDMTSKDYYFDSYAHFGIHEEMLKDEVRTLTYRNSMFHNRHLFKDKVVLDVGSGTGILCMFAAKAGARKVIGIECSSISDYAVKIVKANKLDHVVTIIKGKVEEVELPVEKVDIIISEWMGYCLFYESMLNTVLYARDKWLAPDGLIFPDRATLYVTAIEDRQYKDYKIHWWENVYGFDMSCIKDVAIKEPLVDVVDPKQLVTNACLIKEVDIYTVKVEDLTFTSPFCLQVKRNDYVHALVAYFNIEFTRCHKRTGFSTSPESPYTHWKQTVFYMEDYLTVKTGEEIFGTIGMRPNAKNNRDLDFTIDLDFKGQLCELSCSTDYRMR
# PRMT1 inh conf: confirmation of human PRMT1 inhibitors; recombinant His-PRMT1, activity-based probe fluorescence polarization; inhibition, % at 2.79 µM; shares compounds with PRMT1 FP inh; hit rate 42% among 3,300;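 active = mean inhibition across replicates above the hit cutoff derived for the earlier primary screen, cut at about 22% in these data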
# Active calls of the source: *; . = not tested or not shown. An excerpt weighted towards active compounds, which were near 2.5% of everything screened.
SMILES,mABHD4 FP,TCR-CD3 inh,SIAE primary,HTRA1 inhibitor,PRMT1 FP inh,PRMT1 inh conf
COc1cc(N2C[C@@]3(O)CC[C@@H](O)[C@@H](OC)[C@@H]3[C@@](C)(O)[C@@H]2CC=C(C)C)cc(OC)c1OC,6,-10,-3,.,4,.
CN1Cc2sc(NC(=S)NC(=O)c3ccccc3)c(C#N)c2CC1(C)C,14,-1,9,.,71*,9
O=C(Cn1sc2ccccc2c1=O)Nc1ccc(Cl)cc1,11,-5,5,-12,90*,90*
NC(=O)/C(=C/c1ccco1)C(N)=S,12,5,3,-1,53*,22*
COc1ccc(OC)c(NC(=O)c2ccccc2N(Cc2ccccc2)C(=O)C(C)Cl)c1 (centres undefined),21,.,7,.,9,.
CC(=O)C1=C(C)Nc2cc(C(F)(F)F)ccc2S1,5,1,-3,-7,28*,13
C=CCN1C(=O)[C@@H](CC(=O)N2CCSCC2)[C@]2(C(=O)OCC)CCCCC/C=C/12,5,.,-4,.,0,.
COC(=O)c1c(N2C(=O)CC(Sc3ccccc3C(=O)O)C2=O)sc2c1CCCC2 (centres undefined),12,-8,-2,-15,55*,48*
Cc1ccc2sc(NNC(=O)c3cc(-c4cccs4)nc4ccccc34)nc2c1C,8,-5,-2,.,0,.
CC(=O)OCC1=C(C(=O)O)N2C(=O)C(NC(=O)COc3ccc(F)cc3)C2SC1 (centres undefined),-2,6,1,-17,37*,48*
O=C(O)C1CC(c2ccccc2)=Nc2ccccc2S1 (centres undefined),3,5,2,-4,14,.
Nc1nc(=O)c2ccccc2s1,-1,4,-8,5,36*,25*
CCCSC1=N/C(=C\c2ccsc2)C(=O)S1,4,10,-4,-8,-3,.
COC(=O)c1c(-c2cccnc2)csc1NC(=O)c1cc(C)on1,-1,0,-3,-1,29*,12
C[C@@H](NC(=O)[C@H]1O[C@@H](n2cnc3c(N)ncnc32)[C@H](O)[C@@H]1O)c1cccc2ccccc12,1,1,0,.,-4,.
Cc1cccc(N=C2NC(=O)/C(=C/C=C/c3ccco3)S2)c1,-1,-11,15,11,28*,9
N#Cc1c(SCC(=O)Nc2ccc(Cl)cc2Cl)sc2c(O)cc(=O)[nH]c12,-2,13,-12,-27,30*,4
N#Cc1ccc2c(=O)n(-c3ccccc3)sc2c1,3,5,10,5,78*,95*
COCCNC(=S)N(C)[C@H]1C[C@H]2c3[nH]c4c(-c5cccc(C)c5)cccc4c3CCN2C[C@H]1[C@H](C)O,11,.,4,.,6,.
COc1ccccc1NC(=O)c1cc(=O)[nH]c2ccccc12,5,-10,4,5,25*,6
c1ccc2[nH]c3cc4ncnc4cc3nc2c1,8,4,2,3,59*,61*
COC(=O)C1CN(CCO)CCS(=O)(=O)N1Cc1cn(Cc2cccc(Cl)c2)nn1 (centres undefined),0,.,-1,.,1,.
CCN(C(=O)C1CCCN(c2nnc(-n3cccc3)s2)C1)c1ccccc1C (centres undefined),-5,.,4,.,-5,.
COC(=O)c1ccc2nc(-c3ccc(Cl)cc3)c(Cc3ccccc3OC)n2c1,-14,-4,-2,.,2,.
COc1ccc(C2NC(=S)N3C(c4ccc(OC)cc4)NC(=S)N23)cc1 (centres undefined),-11,-3,4,12,46*,5
SMILES,mABHD4 FP,TCR-CD3 inh,SIAE primary,HTRA1 inhibitor,PRMT1 FP inh,PRMT1 inh conf
Cc1ccc(OCCn2c(CCNC(=O)c3ccc(F)cc3F)nc3ccccc32)cc1,-14,.,-5,.,-1,.
Cc1ccccc1C(=O)NC1CCCCN(Cc2cccc(C(F)(F)F)c2)C1=O (centres undefined),-6,.,2,.,2,.
c1csc(-c2nc3ccccc3s2)c1,1,-2,0,-1,33*,34*
COc1ccc(C(=O)Nc2ccc(S(=O)(=O)N3CCCCC3)cc2)cc1,-4,4,-12,-26,-2,.
Cn1c(CNc2ccc(Cl)cc2)nc2ccccc21,-3,5,-6,-4,1,.
Cc1ccc(NC(=O)CC2SC(=NCC3CCCO3)NC2=O)cc1Cl (centres undefined),0,-4,-2,-3,3,.
Cc1ccccc1-n1c(O)cc(=O)[nH]c1=S,0,-17,-9,-14,28*,2
COc1ccc(N2C(=O)CC(N3CCC(O)(c4ccc(Br)cc4)CC3)C2=O)cc1 (centres undefined),1,0,3,3,50*,2
COc1cc(/C=C2/C(C)=C(C#N)c3nc(N)c(C#N)c(C)c32)ccc1OCC(=O)O,21,-5,3,.,27*,9
Cc1nnc(SCC2=C(C(=O)O)N3C(=O)C(NC(=O)c4cc(F)c(F)cc4Cl)C3SC2)s1 (centres undefined),3,-6,1,10,34*,17
O=C(NN1C(=O)C2C3C=CC(O3)C2C1=O)c1cccc(O)c1 (centres undefined),-10,-11,-3,4,54*,0
CC1CN(c2nc3ccccc3nc2SCC(=O)N2CCN(S(=O)(=O)c3ccccc3)CC2)CC(C)O1 (centres undefined),-3,.,-5,.,2,.
CCCOc1ccc(N2C(=O)CC(N3CCC(c4nncn4CC)CC3)C2=O)cc1 (centres undefined),4,3,1,9,39*,0
O=C(NCC(c1ccccc1)c1ccccc1)[C@H](Cc1c[nH]c2ccccc12)NC1(C(=O)NC2CCCCC2)CCC1,-15,.,-7,.,-2,.
O=C(NCc1ccco1)c1cc2nc(-c3cccs3)cc(C(F)(F)F)n2n1,-1,4,-5,-17,34*,2
S=C(NCc1ccc(Cl)cc1)OC1CCC12CCC(c1ccccc1)CC2 (centres undefined),-20,.,-8,.,1,.
CCn1c(SCc2c(F)cccc2F)nc2sc3c(c2c1=O)CCCC3,5,.,-2,.,2,.
Cc1cccc(N2C(=O)CC(Sc3ncn[nH]3)C2=O)c1 (centres undefined),3,-5,3,-14,58*,55*
COc1ccc(N2C(=O)CC(SCCc3nc4ccccc4[nH]3)C2=O)cc1 (centres undefined),-1,4,2,1,26*,-2

# Compound activity as filed in PubChem BioAssay.
